Article PMC3157043 (Nuclear medicine and biology, 2011)

Experiments:
adenosine A2A = adenosine A2A (Rattus norvegicus, UniProt P30543); assay: In vitro autoradiography of rat brain slices; type: binding; settings: 90 min incubation, 2.3 MBq tracer, phosphor imaging
A2A receptor [1] = target: T1, A2A receptor (Rattus norvegicus, UniProt P30543); assay: Ex vivo brain autoradiography / in vivo blocking; settings: 30 min after i.v. injection of 12.9 MBq, 50 µm slices
[2] = In vivo biodistribution in normal rats; set-up: species or system rat
Summary of the method: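 Non-lesioned male SD rats received ~11.1 MBq (300 µCi)/rat radiotracer i.v. in saline. They were killed by CO2 asphyxiation at 30 (n = 4), 60 (n = 4) or 120 min (n = 6). Brain, blood and other tissues were wet-weighed and gamma-counted, and uptake was expressed as %ID/g. Data are mean ± SEM, with means compared by 1-way ANOVA.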

A2A receptor [3] = target: T1, A2A receptor; assay: PET kinetic experiment in normal rats; type: in vivo
Summary of the method: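 Unlesioned male SD rats, age-matched to 13–14-week lesioned rats, were imaged on an Inveon microPET under isoflurane (2–3% v/v in O2). Each received […]/rat radiotracer i.v. in saline, followed by a 30 min list-mode emission scan. Caudate-putamen ROI mean pixel values were converted to counts/g/min (1 g/mL density) and divided by injected dose to give %ID/g, reported as mean ± SEM.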

A2A receptor [4] = target: T1, A2A receptor; assay: PET kinetic experiment in unilaterally 6-OHDA-lesioned rats; type: in vivo
[5] = In vitro metabolism in cryopreserved rat hepatocytes; type: in vitro ADME; settings: rat hepatocyte incubation
[6] = normal rats; cited from earlier work
A2A = settings: cited from earlier work

T1 sequence (P30543 whole entry): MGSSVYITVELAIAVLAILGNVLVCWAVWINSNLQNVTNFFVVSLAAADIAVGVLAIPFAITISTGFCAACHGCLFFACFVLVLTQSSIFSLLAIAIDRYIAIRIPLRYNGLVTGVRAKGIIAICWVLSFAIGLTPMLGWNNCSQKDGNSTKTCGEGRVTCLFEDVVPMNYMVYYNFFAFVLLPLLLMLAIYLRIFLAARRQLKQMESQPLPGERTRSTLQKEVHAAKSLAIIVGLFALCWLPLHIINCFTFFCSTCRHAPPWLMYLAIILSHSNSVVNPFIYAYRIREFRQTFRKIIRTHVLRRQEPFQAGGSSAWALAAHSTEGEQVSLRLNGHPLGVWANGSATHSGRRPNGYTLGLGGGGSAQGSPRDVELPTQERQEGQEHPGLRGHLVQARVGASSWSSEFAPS
Chain of adenosine A2A (P30543 whole entry): as above

**Q.** Which “radioactivity binding on coronal brain slices” value (adenosine A2A) does the source give for Nc1nc2c(cnn2CCCc2ccc(OCC[18F])cc2)c2nc(-c3ccco3)nn12 [[^18F]-MRS5425, 7-(3-(4-(2-[^18F]fluoroethoxy)phenyl)propyl)-2-(furan-2-yl)-7H-pyrazolo[4,3-e][1,2,4]triazolo[1,5-c]pyrimidin-5-amine] here?
**A.** Its value is “radioactivity binding (dark area in Fig 1 b) in the caudate-putamen (striatum) nucleus bilaterally”.

**Q.** And the “ex vivo radioactivity binding in brain slices” value (A2A receptor [1])?
**A.** Its value is “radioactivity binding in the striatal region bilaterally”.

**Q.** What about the “primary accumulation (tissues)” value ([2]; 30, 60, 120 min biodistribution) of the same molecule?
**A.** Its value is “intestine and urine”.

**Q.** And the uptake in striatum ([2]; 30 min after i.v. injection, n = 4, mean ± SEM)?
**A.** Its uptake in striatum is 0.25 ± 0.09 %ID/g.

**Q.** What about the uptake in striatum ([2]; 60 min after i.v. injection, n = 4, mean ± SEM) of the same molecule?
**A.** Its uptake in striatum is 0.35 ± 0.10 %ID/g.

**Q.** What about the uptake in striatum ([2]; 120 min after i.v. injection, n = 6, mean ± SEM) of the same molecule?
**A.** Its uptake in striatum is 0.13 ± 0.03 %ID/g.

**Q.** And the “uptake in striatum compared to blood” value ([2]; at 30 and 60 min)?
**A.** Its value is ~ 2 fold.

**Q.** What about the “bone uptake in imaging studies” value (A2A receptor [3]; PET imaging in rats, marker of defluorination) of the same molecule?
**A.** The value was “not observed”.

**Q.** What about the “plateau of striatal %ID/g held until” value (A2A receptor [3]; normal rats) of the same molecule?
**A.** The value was 3.5 min.

**Q.** What about the “striatal uptake versus cortical and other regions” value (A2A receptor [3]; normal rats, PET images) of the same molecule?
**A.** The value was “significantly higher uptake”.

**Q.** What about the “time of decline to 75% of peak %ID/g” value (A2A receptor [3]; normal rats, striatum TAC) of the same molecule?
**A.** The value was “about 6 min”.

**Q.** What about the “time of maximum striatal ROI-derived %ID/g” value (A2A receptor [3]; normal rats, striatum TAC) of the same molecule?
**A.** The value was 90 s.

**Q.** What about the “plateau maintained after maximum” value (A2A receptor [3]; normal rats, striatum TAC, additional time after 90 sec) of the same molecule?
**A.** Its value is 2 min.

**Q.** What about the “%ID/g values compared with [11C]-SCH442416 in monkeys” value (A2A receptor [3]; rat striatum versus 0.035 %ID/mL in monkeys) of the same molecule?
**A.** The value was ~ 20 fold.

**Q.** What about the “plateau of striatal %ID/g held until” value (A2A receptor [4]; 6-OHDA rats) of the same molecule?
**A.** The value was 4.5 min.

**Q.** And the “plateau maintained after peak” value (A2A receptor [4]; 6-OHDA-lesioned rats, saline)?
**A.** Its value is “about 3 min”.

**Q.** And the “time of peak baseline striatal %ID/g” value (A2A receptor [4]; 6-OHDA-lesioned rats, saline, both lesioned and intact sides)?
**A.** The value was 90 s.

**Q.** And the “%ID/g in lesioned side compared to intact side” value (A2A receptor [4]; saline baseline, after plateau to 30 min, p < 0.05)?
**A.** The value was “significantly higher”.

**Q.** And the defluorination [5]?
**A.** The defluorination was “evidence for defluorination”.

**Q.** And the metabolite observed ([5]; HPLC-MS, m/z +16, believed N-oxidation)?
**A.** Its metabolite observed is “a major fluorine-containing metabolite”.

**Q.** For [11CH3]Oc1ccc(CCCn2ncc3c2nc(N)n2nc(-c4ccco4)nc32)cc1 [[^11C]-SCH442416], which “time of maximum radioactivity accumulation in striatum” value [6] is on record?
**A.** The value was 5 min.

**Q.** And the “time to reach 50% of peak striatal %ID/g” value [6]?
**A.** The value was at most 25 min.

**Q.** And the “time to reach lowest striatal %ID/g” value [6]?
**A.** Its value is at most 60 min.

**Q.** Which “selectivity over A1 and A3” value (A2A; A2A versus A1 and A3) does the source give for Nc1nc2c(cnn2CCCc2ccc(OCCF)cc2)c2nc(-c3ccco3)nn12 [MRS5425, 7-(3-(4-(2-fluoroethoxy)phenyl)propyl)-2-(furan-2-yl)-7H-pyrazolo[4,3-e][1,2,4]triazolo[1,5-c]pyrimidin-5-amine] here?
**A.** Its value is 1000 fold.

**Q.** And the Ki (A2A; read-out: Ki for A2A)?
**A.** Its Ki is 12.4 nM.
